ChEMBL document CHEMBL4680130, “Substituted 4-phenylthiazoles: Development of potent and selective A, A and dual A/A adenosine receptor antagonists” (Eur J Med Chem, 2020)

Columns and labels:
[1] = biological target: Adenosine receptor A2a (Rattus norvegicus) (UniProt P30543); experiment: Displacement of [3H]MSX2 from adenosine receptor A2A in rat brain striatum membranes at 0.1 uM incubated for 30 mins by radioligand competition assay relative to control; settings: Cell membrane
Outline: (§1)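 A2A binding, [3H]MSX-2 1.0 nM. Membranes: rat brain striatum, or HEK293 cells expressing human A2A. Adenosine deaminase preincubation 20 min, then 30 min at rt in 50 mM Tris-HCl pH 7.4 with 2.5% DMSO. Nonspecific binding defined by 50 µM NECA. GF/B filtration, scintillation counting. Single-concentration percent inhibition, ≥3 experiments in duplicate or triplicate.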

[2] = biological target: T1, Adenosine receptor A1 (Rattus norvegicus) (UniProt P25099); experiment: Displacement of [3H]CCPA from adenosine receptor A1 in rat brain cortex membranes at 0.1 uM incubated for 90 mins by radioligand competition assay; settings: Cell membrane
T1 sequence (whole entry): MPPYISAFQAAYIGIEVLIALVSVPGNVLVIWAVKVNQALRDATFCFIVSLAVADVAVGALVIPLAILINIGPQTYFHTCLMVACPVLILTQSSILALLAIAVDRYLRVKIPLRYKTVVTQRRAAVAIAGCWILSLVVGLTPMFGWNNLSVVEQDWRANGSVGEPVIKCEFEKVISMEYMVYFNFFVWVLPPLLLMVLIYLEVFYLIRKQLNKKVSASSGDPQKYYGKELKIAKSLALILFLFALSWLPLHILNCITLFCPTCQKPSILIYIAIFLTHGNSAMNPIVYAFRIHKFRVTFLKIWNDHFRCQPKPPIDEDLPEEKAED
Outline: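 A1 competition binding with [3H]CCPA, 0.5 nM. Membranes: CHO cells expressing human A1, or rat brain cortex. Membranes preincubated 20 min with adenosine deaminase (2 U/mL per mg protein). Incubation 90 min at rt in 50 mM Tris-HCl pH 7.4 with 2.5% final DMSO. Nonspecific binding defined by 10 µM 2-chloroadenosine. GF/B filtration, scintillation counting.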

Adenosine receptor A3 [3] = biological target: T2, Adenosine receptor A3 (Homo sapiens, UniProt P0DMS8); experiment: Displacement of [3H]PSB-11 from human adenosine receptor A3 expressed in CHO cell membranes incubated for 60 mins by radioligand competition assay; parameters: species or system Cell membrane
T2 sequence (P0DMS8 whole entry): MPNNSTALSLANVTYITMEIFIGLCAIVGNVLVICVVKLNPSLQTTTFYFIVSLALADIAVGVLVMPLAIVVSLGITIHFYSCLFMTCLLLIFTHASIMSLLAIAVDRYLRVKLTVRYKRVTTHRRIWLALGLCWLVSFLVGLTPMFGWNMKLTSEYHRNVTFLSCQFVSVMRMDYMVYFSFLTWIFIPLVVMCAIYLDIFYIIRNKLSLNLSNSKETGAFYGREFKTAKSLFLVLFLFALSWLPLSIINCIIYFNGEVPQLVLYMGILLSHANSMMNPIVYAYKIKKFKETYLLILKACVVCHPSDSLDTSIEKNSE

Adenosine receptor A1 [4] = biological target: T3, Adenosine receptor A1 (Homo sapiens, UniProt P30542); experiment: Displacement of [3H]CCPA from human adenosine receptor A1 expressed in CHO cell membranes incubated for 90 mins by radioligand competition assay; parameters: species or system Cell membrane
T3 sequence (P30542 whole entry): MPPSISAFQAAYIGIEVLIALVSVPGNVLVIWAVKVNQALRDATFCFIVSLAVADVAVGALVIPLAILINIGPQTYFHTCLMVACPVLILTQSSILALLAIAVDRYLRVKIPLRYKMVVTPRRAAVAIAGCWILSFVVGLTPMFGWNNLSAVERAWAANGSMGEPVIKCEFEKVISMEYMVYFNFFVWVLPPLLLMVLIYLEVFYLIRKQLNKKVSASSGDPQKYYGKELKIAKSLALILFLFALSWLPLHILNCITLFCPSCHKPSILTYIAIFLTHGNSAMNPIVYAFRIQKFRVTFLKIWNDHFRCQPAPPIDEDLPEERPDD

Adenosine receptor A2a [5] = biological target: Adenosine receptor A2a (Rattus norvegicus, UniProt P30543); experiment: Displacement of [3H]MSX2 from adenosine receptor A2A in rat brain striatum membranes incubated for 30 mins by radioligand competition assay; type: cell membranes, Cell membrane
Sequence of Adenosine receptor A2a (Rattus norvegicus, UniProt P30543) (P30543 whole entry): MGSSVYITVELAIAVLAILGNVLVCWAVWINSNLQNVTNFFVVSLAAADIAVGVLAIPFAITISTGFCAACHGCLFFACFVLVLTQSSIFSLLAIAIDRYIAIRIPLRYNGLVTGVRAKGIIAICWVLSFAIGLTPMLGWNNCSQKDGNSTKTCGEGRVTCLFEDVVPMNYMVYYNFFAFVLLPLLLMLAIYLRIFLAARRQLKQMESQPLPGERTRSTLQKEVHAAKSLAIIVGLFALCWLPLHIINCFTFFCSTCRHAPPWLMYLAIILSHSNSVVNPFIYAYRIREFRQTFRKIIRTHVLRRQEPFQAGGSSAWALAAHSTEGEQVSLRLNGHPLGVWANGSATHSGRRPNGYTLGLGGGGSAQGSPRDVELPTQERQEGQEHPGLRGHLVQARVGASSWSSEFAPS

Adenosine receptor A2b = biological target: T4, Adenosine receptor A2b (Homo sapiens, UniProt P29275); experiment: Displacement of [3H]PSB-603 from human adenosine receptor A2B expressed in CHO cell membranes incubated for 75 mins by radioligand competition assay; parameters: species or system Cell membrane
T4 sequence (P29275 whole entry): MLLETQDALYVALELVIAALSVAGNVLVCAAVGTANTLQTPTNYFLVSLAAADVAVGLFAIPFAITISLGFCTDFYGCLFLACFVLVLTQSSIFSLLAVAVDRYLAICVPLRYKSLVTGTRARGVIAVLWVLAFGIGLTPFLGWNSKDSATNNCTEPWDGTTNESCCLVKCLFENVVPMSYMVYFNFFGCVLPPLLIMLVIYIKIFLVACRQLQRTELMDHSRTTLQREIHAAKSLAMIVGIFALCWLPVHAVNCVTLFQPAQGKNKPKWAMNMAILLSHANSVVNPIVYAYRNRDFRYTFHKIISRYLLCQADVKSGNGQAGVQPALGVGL

Adenosine receptor A1 [6] = biological target: T5, Adenosine receptor A1 (Rattus norvegicus, UniProt P25099); experiment: Displacement of [3H]CCPA from adenosine receptor A1 in rat brain cortex membranes incubated for 90 mins by radioligand competition assay; type: cell membranes, Cell membrane
T5 sequence (P25099 whole entry): T1 sequence (whole entry)

Adenosine receptor A2a [7] = biological target: T6, Adenosine receptor A2a (Homo sapiens, UniProt P29274); experiment: Displacement of [3H]MSX2 from human adenosine receptor A2A expressed in HEK293 cell membranes incubated for 30 mins by radioligand competition assay; parameters: species or system Cell membrane
T6 sequence (P29274 whole entry): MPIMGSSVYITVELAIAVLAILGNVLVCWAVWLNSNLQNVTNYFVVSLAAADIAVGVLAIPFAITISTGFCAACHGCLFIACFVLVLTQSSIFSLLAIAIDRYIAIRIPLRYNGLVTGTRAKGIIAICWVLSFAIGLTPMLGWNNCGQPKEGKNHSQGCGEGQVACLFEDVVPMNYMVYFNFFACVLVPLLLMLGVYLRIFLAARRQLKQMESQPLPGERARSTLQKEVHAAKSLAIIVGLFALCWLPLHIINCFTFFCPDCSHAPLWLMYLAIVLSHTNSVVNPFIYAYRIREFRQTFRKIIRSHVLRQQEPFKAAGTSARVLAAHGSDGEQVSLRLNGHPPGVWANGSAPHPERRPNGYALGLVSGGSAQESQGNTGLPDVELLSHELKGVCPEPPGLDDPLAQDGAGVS

Adenosine receptor A2a [8] = biological target: T6, Adenosine receptor A2a; experiment: Displacement of [3H]MSX2 from human adenosine receptor A2A expressed in HEK293 cell membranes at 0.1 uM incubated for 30 mins by radioligand competition assay relative to control; settings: Cell membrane; outline: as §1
[9] = biological target: T7, Adenosine receptor A2b (Homo sapiens) (UniProt P29275); experiment: Displacement of [3H]PSB-603 from human adenosine receptor A2B expressed in CHO cell membranes at 0.1 uM incubated for 75 mins by radioligand competition assay relative to control; settings: Cell membrane
T7 sequence (whole entry): T4 sequence (P29275 whole entry)
Outline: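 CHO membranes expressing human or rat A2B, [3H]PSB-603 0.3 nM. Nonspecific binding defined by 10 µM DPCPX. Preincubated 20 min with adenosine deaminase, then 75 min at rt in Tris-HCl pH 7.4 with 2.5% DMSO. Filters washed with ice-cold 50 mM Tris-HCl containing 0.1% BSA; scintillation counting.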

Adenosine receptor A3 [10] = biological target: T8, Adenosine receptor A3 (Rattus norvegicus, UniProt P28647); experiment: Displacement of [3H]NECA from rat adenosine receptor A3 expressed in CHO cell membranes incubated for 60 mins by radioligand competition assay; parameters: species or system Cell membrane
T8 sequence (P28647 whole entry): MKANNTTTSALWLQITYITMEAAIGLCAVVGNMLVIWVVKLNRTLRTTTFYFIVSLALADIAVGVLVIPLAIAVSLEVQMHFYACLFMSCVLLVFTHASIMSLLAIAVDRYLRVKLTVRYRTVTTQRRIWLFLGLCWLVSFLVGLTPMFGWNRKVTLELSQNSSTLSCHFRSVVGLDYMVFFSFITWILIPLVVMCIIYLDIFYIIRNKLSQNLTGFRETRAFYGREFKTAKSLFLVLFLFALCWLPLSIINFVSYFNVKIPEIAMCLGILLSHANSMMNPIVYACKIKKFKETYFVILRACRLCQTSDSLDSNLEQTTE

[11] = biological target: T9, Adenosine receptor A3 (Homo sapiens) (UniProt P0DMS8); experiment: Displacement of [3H]PSB-11 from human adenosine receptor A3 expressed in CHO cell membranes at 0.1 uM incubated for 60 mins by radioligand competition assay; settings: Cell membrane
T9 sequence (whole entry): T2 sequence (P0DMS8 whole entry)
Outline: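 CHO membranes expressing human A3, [3H]PSB-11 0.5 nM. Nonspecific binding defined by 100 µM R-PIA. Adenosine deaminase preincubation 20 min, then 60 min at rt in 50 mM Tris-HCl pH 7.4 with 2.5% DMSO. Filtered on GF/B, scintillation counted.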

[12] = in the assay text read “at 1 uM” for “at 0.1 uM”

Sequence of Adenosine receptor A2a (Rattus norvegicus) (P30543 whole entry): as the sequence (P30543 whole entry) above

| SMILES | inhibition [1] [%] | inhibition ([2]; filed as antagonist) [%] | Ki (Adenosine receptor A3 [3]) [µM] | Ki (Adenosine receptor A1 [4]) [µM] | Ki (Adenosine receptor A2a [5]) [µM] | Ki (Adenosine receptor A2b) [µM] | Ki (Adenosine receptor A1 [6]) [µM] | Ki (Adenosine receptor A2a [7]) [µM] | inhibition (Adenosine receptor A2a [8]; filed as antagonist, in the assay text read “1 uM” for “0.1 uM”) [%] | inhibition [9] [%] | Ki (Adenosine receptor A3 [10]) [µM] | inhibition ([11]; dose 1 µM, in the assay text read “1 uM” for “0.1 uM”) [%] | inhibition (Adenosine receptor A2a [8]; [12]) [%] | inhibition [2] [%] | inhibition ([11]; filed as antagonist, dose 0.1 µM) [%] |
| --- | --- | --- | --- | --- | --- | --- | --- | --- | --- | --- | --- | --- | --- | --- | --- |
| O=C(Nc1nc(-c2ccccc2)c(-c2nc3ccccc3c(=O)n2-c2ccccc2)s1)c1ccccc1 | 3 | 1 | 0.111 | > 1 | > 1 | > 0.1 | > 1 | > 1 | – | – | – | – | – | – | – |
| COc1ccc(C(=O)Nc2nc(-c3ccccc3)c(C(=O)c3ccccc3)s2)cc1 | 32 | – | 0.0254 | 0.0367 | > 1 | > 0.1 | 0.00147 | > 1 | 41 | 2 | > 1 | – | – | – | – |
| COc1ccc(C(=O)Nc2nc(-c3ccccc3)c(C(=O)c3ccc(OC)cc3)s2)cc1 | 16 | – | > 1 | 0.0136 | > 1 | > 0.1 | 0.00177 | > 1 | – | – | – | 37 | – | – | – |
| COc1ccc(-n2c(-c3sc(NC(=O)c4ccccc4)nc3-c3ccccc3)nc3ccccc3c2=O)cc1 | 17 | 10 | 0.00823 | > 1 | > 1 | > 0.1 | > 1 | > 1 | – | – | 1.32 | – | 3 | – | – |
| Cc1ccc(-n2c(-c3sc(NC(=O)c4ccccc4)nc3-c3ccccc3)nc3ccccc3c2=O)cc1 | 17 | 23 | 0.00905 | > 1 | > 1 | > 0.1 | > 1 | > 1 | – | – | 0.806 | – | – | – | – |
| CC[C@@H]1CN2C(=O)N(C)c3nc(-c4cc(Cl)cc(Cl)c4Cl)[nH]c3C2=N1 | – | – | – | 1.7 | 6.04 | 30 | 0.805 | 2.7 | – | – | – | – | – | – | – |
| COc1ccc(C(=O)Nc2nc(-c3ccccc3)c(-c3nc4ccccc4c(=O)n3-c3ccc(OC)cc3)s2)cc1 | 1 | – | 0.00463 | > 1 | > 1 | > 0.1 | > 1 | > 1 | – | – | > 10 | – | 10 | 17 | – |
| O=C(Nc1nc(-c2ccccc2)c(-c2ccccn2)s1)c1ccccc1 | – | – | > 1 | 0.0908 | 0.391 | > 0.1 | 0.00347 | 0.0836 | – | – | – | – | – | – | – |
| Cn1c(=O)c2[nH]cnc2n(C)c1=O [THEOPHYLLINE] | – | – | – | – | – | – | – | – | – | – | > 100 | – | – | – | – |
| O=C(Nc1nc(-c2ccccc2)c(-c2nc3ccccc3c(=O)n2-c2ccccc2)s1)c1ccco1 | 33 | – | 0.129 | > 1 | > 1 | > 0.1 | > 1 | > 1 | – | 1 | – | – | 5 | 26 | – |
| CCCOC(=O)c1c(-c2ccccc2)nc(CC)c(C(=O)SCC)c1CCC | – | – | – | > 10 | – | > 10 | – | 3.66 | – | – | – | – | – | – | – |
| COc1cc(-c2nc(NC(C)=O)sc2-c2ccncc2)cc(OC)c1OC | – | – | – | – | – | 3.2 | – | – | – | – | – | – | – | – | – |
| COc1ccc(C(=O)Nc2nc(-c3ccccc3)c(-c3nc4ccccc4c(=O)n3-c3ccccc3)s2)cc1 | 1 | 11 | 0.174 | > 1 | > 1 | > 0.1 | > 1 | > 1 | – | – | – | – | 20 | – | – |
| COc1ccc(-n2c(-c3sc(NC(=O)c4ccco4)nc3-c3ccccc3)nc3ccccc3c2=O)cc1 | – | – | 0.00645 | > 1 | > 1 | > 0.1 | > 1 | > 1 | – | 30 | 0.973 | – | 11 | 25 | – |
| O=C(Nc1nc(-c2ccccc2)c(C(=O)c2ccc(F)cc2F)s1)c1ccco1 | – | – | 0.124 | 0.178 | 0.0733 | > 0.1 | 0.00669 | 0.132 | – | 15 | – | – | – | – | 100 |
| O=C(Nc1nc(-c2ccccc2)c(-c2nc3ccccc3c(=O)n2-c2ccc(Cl)cc2)s1)c1ccco1 | 14 | – | 0.0483 | > 1 | > 1 | > 0.1 | > 1 | > 1 | – | 1 | 0.607 | – | 8 | 24 | – |
| Cc1ccc(-n2c(-c3sc(NC(=O)c4ccco4)nc3-c3ccccc3)nc3ccccc3c2=O)cc1 | 6 | – | 0.0254 | > 1 | > 1 | > 0.1 | > 1 | > 1 | – | – | 1.84 | – | 1 | 25 | – |
| CCCCn1c(=O)c2[nH]c(C34CC5CC(CC3C5)C4)nc2n(CCCO)c1=O | – | – | 2.3 | – | 0.552 | 0.187 | 0.000124 | – | – | – | 6.5 | – | – | – | – |
| CC[C@@H]1CN2C(=O)N(C)c3nc(-c4ccccc4)[nH]c3C2=N1 | – | – | – | – | – | 3.7 | – | 0.108 | – | – | > 10 | – | – | – | – |
